From PubChem BioAssay
Xi reactivation: X-chromosome reactivation activator; XiGFP mouse fibroblasts, % GFP-positive cells imaging, 3 d; cells co-treated with 5-aza-dC sensitizer; scaled so ellipticine positive control = 100%; activation, % at 7.58 µM; hit rate 0.055% among 360,000; AID 743238;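 active = mean normalized replicate activation at least 10% and every replicate at or above 10%; inconclusive = only one of the two criteria met; inactive = mean below 10% and not all replicates reach 10%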;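 note: 0% = median of on-plate neutral control wells and 100% = ellipticine 6 µM median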
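System: SV40-immortalized XiGFP fibroblast cells, line 68-5-11 / Incubation: 3-day compound exposure, then 15 min fixation at room temperature / Compound: single concentration per compound, delivered by pin transfer / Buffer or medium: DMEM plus 5-aza-dC sensitizer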
PglD inh: PglD (C. jejuni) enzyme inhibition | inhibition, % at 12.5 µM | purified PglD enzyme, DTNB colorimetric CoA detection | hit rate 0.098% among 360,000; in the data active = inhibition above about 16%, passing the limit was not always enough; inconclusive = no clear call, values can overlap the other calls
FGF22 binding: binders of recombinant human FGF22 by thermal shift; Q9HCT0; activity (Tm shift, normalised), % at 9.99 µM; hit rate 1.5% among 340,000; AID 651658; SYPRO orange fluorescence; percent of sucrose octasulfate shift, DMSO zero;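 active = mean Tm shift, scaled 0 neutral to 100 positive control, at about 1.3% or above, every replicate too, limit read from the data; inconclusive = no clear call, values can overlap the other calls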
Target sequence (Q9HCT0 whole entry, looked up): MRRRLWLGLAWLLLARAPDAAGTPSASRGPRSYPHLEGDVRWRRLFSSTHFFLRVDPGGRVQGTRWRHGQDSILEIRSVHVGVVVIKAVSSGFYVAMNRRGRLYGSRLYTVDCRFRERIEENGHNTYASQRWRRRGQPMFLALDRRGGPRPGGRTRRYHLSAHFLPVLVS
E-selectin induc: induces E-selectin expression in human endothelial cells; activation, % at 7.58 µM; HUVEC E-selectin immunofluorescence imaging; normalized: neutral wells 0, TNF-alpha wells 100; hit rate 0.37% among 260,000; P16581;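 active = mean E-selectin-positive cell signal at least 10% of the positive control, reached in at least 60% of replicates, without over 20% cell loss; inconclusive = no rule given, readout overlaps actives, possibly toxicity-flagged; inactive = the rest, including those meeting only one limit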
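Test system: HUVEC; input: 3,000 HUVEC/well; measured by: immunofluorescence imaging; read-out: % PE-positive cells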
C2C12 statin: suppressors of simvastatin-induced myotoxicity in C2C12 myotubes. rescue of ATP level, % at 7.49 µM. hit rate 0.78% among 330,000. ATP luminescence, 48 h; scaled: DMSO 0, geranylgeraniol control 100;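 active = mean ATP rescue above about 67%, or every replicate alone reaching that limit, limit read from the data, passing the limit was not always enough; inconclusive = no clear call, values can overlap the other calls; inactive = mean under the limit and some replicate under it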;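 note: myotubes were challenged with 10 µM simvastatin during compound exposure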
DENV2 CPE: DENV2-induced cell death inhibition; DENV2-infected cells, cytopathic effect rescue, plate reader; CPE inhibition, % at 9.99 µM; hit rate 1.7% among 350,000; in the data active = CPE inhibition above about 20%, passing the limit was not always enough; inconclusive = no clear call, values can overlap the other calls; tested in BHK-21 cells;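 note: 0% = median of neutral control wells and 100% = median of positive control wells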
Numbers without * were called inactive; ? = inconclusive; . = no result shown. Sampled rows, rich in hits. Any-hit rate of the full collection: about 3.3%.

SMILES | Xi reactivation | PglD inh | FGF22 binding | E-selectin induc | C2C12 statin | DENV2 CPE
Cc1cc(CSc2ccccc2)ccc1NC(=O)COc1ccccc1C | 0 | . | 44* | . | . | -6
NC(=O)COC(=O)CC12CC3CC(CC(C3)C1)C2 | 0 | . | 0 | -1 | . | 8
O=C(Nc1ccc(F)cc1)N1C[C@H]2[C@@H](c3ccccc31)[C@@H](CO)N2C(=O)c1ccccc1F | 1 | 5 | 0 | 0 | 11 | -3
CCOc1ccccc1NC(=O)Cn1cnc2c(cnn2-c2ccc(C)c(C)c2)c1=O | . | -9 | . | . | 132* | .
COc1ccc(CC(=O)OCC(=O)Nc2ccc(Cl)c(S(=O)(=O)N(C)C)c2)cc1 | 0 | . | 42 | . | . | .
Cc1ccc(S(=O)(=O)N2C[C@H](O)COC[C@@H]3O[C@H](CC(=O)NCCN4CCCCC4)CC[C@H]32)cc1 | 0 | -2 | 0 | 0 | -1 | 4
COc1ccc2c3c([nH]c2c1)[C@H](CO)N(S(C)(=O)=O)CC31CN(C(=O)c2ccccc2)C1 | 0 | . | 0 | 0 | . | -2
CC=Cc1ccc2n(c1=O)C[C@@H]1[C@@H](CO)[C@H](C(=O)N3CCc4ccccc4C3)N(C(=O)C3CC3)[C@H]21 (mixture of isomers) | 0 | 12 | 0 | 0 | -4 | 1
Cc1ccc(NC(=O)c2ccc3c(c2)CCN3S(C)(=O)=O)cc1 | 0 | -2 | 0 | . | -8 | 30*
O=C1N=c2ccccc2=C1c1sc(NS(=O)(=O)Cc2ccccc2)nc1O | 0 | -5 | 1.3* | -1 | -11 | 6
Cc1ccc(S(=O)(=O)N(C)C[C@@H]2OCCCC[C@H](C)Oc3ccc(NC(=O)Nc4ccc(F)cc4)cc3C(=O)N([C@@H](C)CO)C[C@@H]2C)cc1 | 0 | -3 | 0 | 0 | . | -1
COc1ccc(NC(=O)N(C)C[C@H]2OCCCC[C@H](C)Oc3ccc(NC(=O)c4ccncc4)cc3C(=O)N([C@@H](C)CO)C[C@@H]2C)cc1 | 0 | 7 | 0 | 0 | . | 49*
Cc1ccc(SCC(=O)N2N=CCC2c2ccccc2)cc1 (stereo not given) | 0 | . | 44* | -1 | . | 4
OCC1OC(n2cnc3c(SCc4ccccc4)ncnc32)C(O)C1O (stereo not given) | 0 | . | 0 | . | . | 75*
Cc1ccc(-n2c(-c3ccccc3)c[nH]c2=S)cc1 | 0 | . | 0 | . | . | .
C/C=C/c1ccc2c(c1)O[C@@H](CN(C)C(=O)C1CCC1)[C@H](C)CN([C@H](C)CO)S2(=O)=O | -1 | . | . | 0 | -17 | .
Cc1cccc(S(=O)(=O)N2CC[C@@H]3[C@@H](CO)N(C)c4ccc(-c5ccc(C#N)cc5)cc4[C@@H]32)c1 | 0 | -3 | 0 | 0 | 3 | 45*
O=C(O)c1cc(-c2ccc(/C=N/N3C(=O)C4C5C=CC(C6CC56)C4C3=O)o2)ccc1Cl (stereo not given) | 0 | . | 43* | . | . | 6
CCc1ccc(CN2CCN(C(=O)c3cccc(OC)c3OC)CC2)cc1 | . | 0 | . | . | 91* | .
OCC#CCSc1nnc(-c2cccc3ccccc23)o1 | 0 | -4 | 0 | 1 | 12 | 93*
CCC(=O)N[C@H]1C=C[C@@H](CC(=O)NCc2cc(F)cc(F)c2)O[C@@H]1CO | 0 | 2 | 0 | 0 | -6 | -12
CO[C@@H](CN(C)C(=O)c1cc(Cl)cc(Cl)c1)[C@H](C)CN(C(=O)Nc1ccc(F)cc1)[C@@H](C)CO | 0 | -2 | 0 | 0 | -1 | 92*
CN1[C@@H]2c3ccc(-c4ccncc4)c(=O)n3C[C@H]1[C@H](CO)[C@H]2C(=O)N1CCC(Cc2ccccc2)CC1 | 0 | 2 | 0 | 0 | -30 | 25*
CN1CCn2cnc(C(=O)N[C@@H](Cc3ccccc3)C(=O)OC(C)(C)C)c2C1=O | 0 | -9 | 44* | 0 | 15 | 2
COc1ccc2c3c([nH]c2c1)[C@H](CO)N(C(=O)Cc1ccccc1)CC31CCN(C(=O)Cc2ccccc2)CC1 | 1 | . | . | 0 | . | 5
SMILES | Xi reactivation | PglD inh | FGF22 binding | E-selectin induc | C2C12 statin | DENV2 CPE
CCCNC(=O)NC[C@H]1[C@H](c2ccc(C3=CCCCC3)cc2)[C@@H](CO)N1C(C)=O | 0 | 0 | 1 | 0 | 9 | 22*
Cc1cccc(C(C)C)c1NC(=O)COC(=O)Cc1ccsc1 | 0 | 0 | 0 | 0 | . | 1
O=C(COc1cccc2cccnc12)Nc1nccs1 | . | 4 | . | . | -2 | .
CCC(C)C(CO)NCCCn1cnc(C(=O)Nc2ccc(C)c(C)c2)n1 (stereo not given) | 0 | 3 | 0 | 0 | -3 | 59*
C/C=C/c1ccc2c(c1)O[C@@H](CN(C)C(=O)NC1CCCCC1)[C@@H](C)CN([C@@H](C)CO)S2(=O)=O | 0 | 2 | 0 | -7 | 111* | -12
Cc1nn(C)c(C)c1N1C(=O)c2cccc3c(N)ccc(c23)C1=O | 1 | -9 | . | 3 | . | .
O=C(O)c1cccc(N2C(=O)c3cccc(Oc4ccc(Cl)cc4)c3C2=O)c1 | 0 | . | 43* | . | . | -4
CO[C@@H]1CN(C)C(=O)c2ccc(NC(=O)c3ccccn3)cc2OC[C@@H](C)N(CC2CC2)C[C@H]1C | . | -5 | 0 | . | 5 | -6
O=C(Nc1ccc(N2CCN(C(=O)c3ccccc3)CC2)c(Cl)c1)c1ccco1 | . | -6 | . | . | 122* | .
COc1ccc(S(=O)(=O)N(C)C[C@@H]2Oc3ccc(NC(=O)Nc4cccc5ccccc45)cc3CC(=O)N([C@@H](C)CO)C[C@@H]2C)cc1 | 0 | . | 0 | ? | -18 | 2
Cc1cccc(OCCn2c(=O)sc3ccccc32)c1 | . | -4 | . | . | 7 | .
COCC(=O)Nc1ccc2c(c1)OC[C@@H](C)N(C(=O)Cc1ccccn1)C[C@@H](C)[C@@H](OC)CN(C)C2=O | 0 | -3 | 0 | 0 | 4 | 9
CCOC(=O)c1cnc2ccc(OCC)cc2c1N1CCN(C)CC1 | . | 3 | . | . | 23 | .
Cc1ccc(S(=O)(=O)NC(Cc2ccccc2)C(=O)O)cc1C (stereo not given) | 0 | -2 | 0 | 59* | 8 | 14
Cc1noc(C)c1NC(=O)N(C)C[C@H]1Oc2c(NC(=O)NC3CCCCC3)cccc2C(=O)N([C@@H](C)CO)C[C@H]1C | 0 | 2 | 0 | 0 | 10 | 17
Cc1noc(C)c1NC(=O)Nc1cccc2c1O[C@@H](CN(C)Cc1ccc(-c3ccccc3)cc1)[C@H](C)CN([C@@H](C)CO)C2=O | 0 | 1 | 0 | 0 | ? | 13
C/C=C/c1ccc2c(c1)O[C@@H](CN(C)C(=O)Nc1ccc(C(F)(F)F)cc1)[C@@H](C)CN([C@H](C)CO)S2(=O)=O | 0 | 4 | 1.4* | 1 | 25 | -8
